CASP6 VEID inh: human caspase-6 inhibitors, primary screen, biochemical, VEID-R110 fluorescence, single point, set 2. inhibition, % at 12.5 µM. actives 0.53% (n = 350,000). purified caspase-6, Z-VEID-R110 cleavage fluorescence. P55212;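 active = mean inhibition across replicates at least about 35%, with every replicate also reaching that limit, limit read from the data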;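 also: 0% = median of neutral control wells and 100% = no fluorescence left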
MBD2 inh: inhibitors of MBD2 binding to methylated DNA, primary screen, biochemical, TR-FRET, DNA-binding domain, human; inhibition, % at 4.4 µM; MBD2 binding to methylated oligonucleotide; actives 0.31% (n = 370,000); AID 686964, 2013; in the data active = inhibition above about 13%
TDP2 inh: human TDP2 enzyme inhibitors, primary screen, biochemical, epi absorbance, recombinant enzyme | actives 0.34% (n = 370,000) | T5PNP hydrolysis, p-nitrophenol absorbance 415 nm | AID 720702, 2013 | inhibition, % at 12.8 µM;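 active = inhibition above the mean of all tested compounds plus 3 SD, set per campaign, cut at about 25% in these data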;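 also: 0% = DMSO with enzyme and 100% = buffer with substrate but no TDP2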
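Test system: Human TDP2 enzyme | Reagent: 5 mM T5PNP | Compound dosing: 12.8 µM single point, 1% DMSO | Incubation: Enzyme reaction with compound for 2 h at 37 °C | Technique: p-Nitrophenol epi absorbance | Read-out: % inhibition relative to enzyme-containing and enzyme-free wells | Benchmarks: High control without enzyme, low control DMSO plus TDP2 | Replicates: Singlicate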
LEDGF integ inh: blockers of LEDGF/p75-dependent integrase strand transfer – biochemical, TR-FRET, high throughput, primary screen; HIV-1 integrase (with human LEDGF/p75); TR-FRET IN-LEDGF/p75 DNA integration, Eu/Cy5; inhibition, % at 3.7 µM; actives 0.64% (n = 370,000); AID 743269, 2014;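 active = inhibition above the screen-wide mean plus 3 SD, cut at about 13% in these data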;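 also: signal is the Cy5 over europium emission ratio at 671 and 618 nm; 0% = plate median of compound wells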
UHRF1 binding: UHRF1 methylated DNA binding inhibitors, primary screen, counter-screen for MBD2 inhibitor project, biochemical, TR-FRET, human UHRF1, single concentration. E3 ubiquitin-protein ligase UHRF1 (Homo sapiens), Q96T88. UHRF1 binding to methylated oligo. inhibition, % at 4.4 µM. actives 0.75% (n = 370,000). AID 687016, 2013; in the data active = inhibition above about 21%;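 also: UHRF1 SRA domain binding a hemimethylated CpG hairpin DNA probe; 0% = median of test compound wells and 100% = reference inhibitor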
Target sequence (Q96T88 whole entry, looked up, the tested form may be a part): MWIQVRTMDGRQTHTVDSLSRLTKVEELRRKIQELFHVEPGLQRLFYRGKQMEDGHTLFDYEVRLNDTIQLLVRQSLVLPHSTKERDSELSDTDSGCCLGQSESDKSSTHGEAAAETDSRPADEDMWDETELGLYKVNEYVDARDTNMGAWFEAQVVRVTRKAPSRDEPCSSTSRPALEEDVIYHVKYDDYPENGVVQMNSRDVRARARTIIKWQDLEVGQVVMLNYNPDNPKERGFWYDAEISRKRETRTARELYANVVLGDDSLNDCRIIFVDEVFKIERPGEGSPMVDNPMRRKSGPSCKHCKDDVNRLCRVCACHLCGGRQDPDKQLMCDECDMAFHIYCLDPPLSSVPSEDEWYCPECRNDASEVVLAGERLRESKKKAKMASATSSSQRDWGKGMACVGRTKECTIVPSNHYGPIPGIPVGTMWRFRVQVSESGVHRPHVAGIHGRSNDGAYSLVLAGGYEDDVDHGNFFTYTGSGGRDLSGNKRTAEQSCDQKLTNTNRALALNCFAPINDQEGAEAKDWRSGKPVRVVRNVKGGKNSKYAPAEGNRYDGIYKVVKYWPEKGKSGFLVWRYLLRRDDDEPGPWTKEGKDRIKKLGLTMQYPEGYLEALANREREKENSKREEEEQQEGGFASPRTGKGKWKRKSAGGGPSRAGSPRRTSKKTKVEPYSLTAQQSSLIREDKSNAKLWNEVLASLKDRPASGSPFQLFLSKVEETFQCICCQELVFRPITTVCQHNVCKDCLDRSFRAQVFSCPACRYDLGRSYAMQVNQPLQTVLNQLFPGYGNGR
NSD2 HMT inh: NSD2 histone methyltransferase inhibitors, primary screen, biochemical, AlphaScreen, single concentration, set 2; Histone-lysine N-methyltransferase NSD2 (Homo sapiens), O96028; NSD2 peptide methylation, 120 min; inhibition, % at 12.5 µM; actives 0.54% (n = 310,000); in the data active = inhibition above about 50%
Alpha artifact: AlphaScreen signal interference with preloaded methylated product, dose response, artefact control for NSD2 inhibitor project, biochemical, cherry-picked samples; shares compounds with NSD2 HMT inh; AlphaScreen artifact counterscreen, preloaded methylated H4 peptide; AC35, µM (series often up to 10 µM), without a hit: top-dose activity change, negative = signal loss; actives 9.4% (n = 1,500); call rule not given here
* = called active by the depositor; i = inactive; . = no result given. This is a sample that favours compounds with a hit; in the whole collection about 1.9% have one here.

SMILES | CASP6 VEID inh | MBD2 inh | TDP2 inh | LEDGF integ inh | UHRF1 binding | NSD2 HMT inh | Alpha artifact
COc1ccc(CNC(=O)CCCn2nc(C)c([N+](=O)[O-])c2C)cc1OC | -3 | -3 | -3 | -7 | 2 | 86* | 8%
CO[C@@H]1CN(C)C(=O)c2cc(NS(=O)(=O)c3ccccc3F)ccc2OC[C@@H](C)N(S(C)(=O)=O)C[C@H]1C | 0 | . | . | . | . | . | .
CSc1ncccc1C(=O)Nc1nc2c(C)cccc2s1 | 1 | -2 | -18 | -1 | 5 | 104* | -1%
Cc1ccc(N2NC(=O)/C(=C/c3ccc(-c4ccc(Cl)c(C(=O)O)c4)o3)C2=O)cc1C | 3 | -2 | -5 | -2 | 4 | . | .
O=C1C=C(NCc2ccccc2)c2ccccc2C1=O | 80* | -21 | 23 | 12 | -7 | 140* | -2%
O=C(c1cc(-c2ccc(Cl)cc2)n(-c2ccc(Cl)cc2)n1)N1CCOCC1 | . | 5 | -6 | 2 | -1 | 58* | -2%
COc1ccccc1NC(=O)N(C)C[C@H]1Oc2ncc(C#CC(C)C)cc2C(=O)N([C@H](C)CO)C[C@H]1C | 0 | . | . | . | . | . | .
CC(C)=NOCC(=O)Nn1c(COc2c(C)cccc2C)nc2ccccc2c1=O | 2 | -2 | -12 | -4 | 4 | 57* | -3%
Cc1nnc(Sc2cc(NCCO)c([N+](=O)[O-])c3nonc23)s1 | 9 | -18 | 12 | -1 | -20 | 60* | -3%
O=C(CCCC(=O)N/N=C\c1ccccn1)N/N=C\c1ccccn1 | 0 | -5 | 9 | -1 | -2 | -3 | .
C[C@@H]1CN([C@H](C)CO)C(=O)c2cc(C#Cc3ccccc3F)cnc2O[C@@H]1CN(C)C(=O)Cc1ccccc1 | -1 | . | . | . | . | . | .
O=C(COC(=O)c1ccccc1F)NC1CC1 | 1 | -3 | 2 | 1 | -1 | 52* | 2%
COc1ccc(NC(=O)CN2CCN(S(=O)(=O)N3CCCCCC3)CC2)cc1 | 0 | 2 | 12 | 2 | 0 | 74* | 3%
CCN(CC)c1ccc(/C=C(\C#N)C(N)=O)cc1 | -1 | -8 | -8 | -4 | -17 | -2 | .
CCC(C)NC(=O)CCn1c(-c2ccc(F)cc2)cc(C(C)=O)c1C (configuration not stated) | 1 | 2 | 7 | -1 | 1 | 2 | .
C[C@@H]1CN([C@@H](C)CO)C(=O)Cc2cc(NC(=O)c3ccncc3)ccc2O[C@H]1CN(C)Cc1ccc(Cl)c(Cl)c1 | -2 | . | . | . | . | . | .
CNCCCC12CCC(c3ccccc31)c1ccccc12 | -1 | -1 | -3 | i | 0 | 84* | 1%
CC(=O)Nc1ccc(NC2=C/C(=N/S(=O)(=O)c3cccs3)c3ccccc3C2=O)cc1 | 99* | -6 | 77* | 50* | 3 | 83* | -10%
CC1CCN(C(=O)CN(Cc2ccc(Cl)cc2)S(C)(=O)=O)CC1 | 2 | 0 | -7 | -2 | 1 | 62* | -8%
O=C(Nc1ccccc1F)N[C@H]1CC[C@H](CCNC(=O)C2CC2)O[C@@H]1CO | -1 | . | . | . | . | . | .
COc1ccccc1C(=O)NC(=O)CSc1nnc2ccccn12 | 3 | -2 | -1 | 2 | 1 | 0 | .
C[C@H](NC(=O)C[C@H]1C[C@H]2c3cc(NS(=O)(=O)c4ccc(F)cc4)ccc3O[C@H]2[C@H](CO)O1)c1ccccc1 | 20 | . | . | . | . | . | .
